Measurements taken from article PMC2828288 (Journal of medicinal chemistry, 2010).
Read-outs that look alike come from different tables or passages of the source.

How the values were obtained:
FAAH [1] = biological target: T1, FAAH (Mus musculus, UniProt O08914); details: mice, 20 mg/kg intraperitoneally, or 100 mg/kg orally; cited from earlier work
T1 sequence (O08914 1-579): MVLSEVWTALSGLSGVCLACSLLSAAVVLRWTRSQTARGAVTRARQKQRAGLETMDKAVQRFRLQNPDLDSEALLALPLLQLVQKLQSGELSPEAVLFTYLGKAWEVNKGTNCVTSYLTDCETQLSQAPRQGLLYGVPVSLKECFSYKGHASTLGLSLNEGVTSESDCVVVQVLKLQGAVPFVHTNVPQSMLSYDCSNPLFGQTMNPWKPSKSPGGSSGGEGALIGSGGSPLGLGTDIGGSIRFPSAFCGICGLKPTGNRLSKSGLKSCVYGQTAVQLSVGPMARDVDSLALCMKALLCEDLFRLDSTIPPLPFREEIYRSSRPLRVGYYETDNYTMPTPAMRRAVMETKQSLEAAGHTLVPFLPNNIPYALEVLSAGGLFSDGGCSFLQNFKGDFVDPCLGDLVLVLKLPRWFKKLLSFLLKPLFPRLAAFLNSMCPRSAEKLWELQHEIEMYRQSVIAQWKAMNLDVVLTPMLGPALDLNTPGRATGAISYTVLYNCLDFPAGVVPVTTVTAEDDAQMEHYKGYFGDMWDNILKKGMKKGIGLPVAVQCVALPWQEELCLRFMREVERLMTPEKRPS

MAGL [2] = details: mice, 20 mg/kg intraperitoneally, or 100 mg/kg orally; cited from earlier work
NTE [3] = biological target: T2, NTE (Mus musculus, UniProt Q3TRM4); details: mice, 20 mg/kg intraperitoneally, or 100 mg/kg orally; cited from earlier work
T2 sequence (Q3TRM4 1-1355): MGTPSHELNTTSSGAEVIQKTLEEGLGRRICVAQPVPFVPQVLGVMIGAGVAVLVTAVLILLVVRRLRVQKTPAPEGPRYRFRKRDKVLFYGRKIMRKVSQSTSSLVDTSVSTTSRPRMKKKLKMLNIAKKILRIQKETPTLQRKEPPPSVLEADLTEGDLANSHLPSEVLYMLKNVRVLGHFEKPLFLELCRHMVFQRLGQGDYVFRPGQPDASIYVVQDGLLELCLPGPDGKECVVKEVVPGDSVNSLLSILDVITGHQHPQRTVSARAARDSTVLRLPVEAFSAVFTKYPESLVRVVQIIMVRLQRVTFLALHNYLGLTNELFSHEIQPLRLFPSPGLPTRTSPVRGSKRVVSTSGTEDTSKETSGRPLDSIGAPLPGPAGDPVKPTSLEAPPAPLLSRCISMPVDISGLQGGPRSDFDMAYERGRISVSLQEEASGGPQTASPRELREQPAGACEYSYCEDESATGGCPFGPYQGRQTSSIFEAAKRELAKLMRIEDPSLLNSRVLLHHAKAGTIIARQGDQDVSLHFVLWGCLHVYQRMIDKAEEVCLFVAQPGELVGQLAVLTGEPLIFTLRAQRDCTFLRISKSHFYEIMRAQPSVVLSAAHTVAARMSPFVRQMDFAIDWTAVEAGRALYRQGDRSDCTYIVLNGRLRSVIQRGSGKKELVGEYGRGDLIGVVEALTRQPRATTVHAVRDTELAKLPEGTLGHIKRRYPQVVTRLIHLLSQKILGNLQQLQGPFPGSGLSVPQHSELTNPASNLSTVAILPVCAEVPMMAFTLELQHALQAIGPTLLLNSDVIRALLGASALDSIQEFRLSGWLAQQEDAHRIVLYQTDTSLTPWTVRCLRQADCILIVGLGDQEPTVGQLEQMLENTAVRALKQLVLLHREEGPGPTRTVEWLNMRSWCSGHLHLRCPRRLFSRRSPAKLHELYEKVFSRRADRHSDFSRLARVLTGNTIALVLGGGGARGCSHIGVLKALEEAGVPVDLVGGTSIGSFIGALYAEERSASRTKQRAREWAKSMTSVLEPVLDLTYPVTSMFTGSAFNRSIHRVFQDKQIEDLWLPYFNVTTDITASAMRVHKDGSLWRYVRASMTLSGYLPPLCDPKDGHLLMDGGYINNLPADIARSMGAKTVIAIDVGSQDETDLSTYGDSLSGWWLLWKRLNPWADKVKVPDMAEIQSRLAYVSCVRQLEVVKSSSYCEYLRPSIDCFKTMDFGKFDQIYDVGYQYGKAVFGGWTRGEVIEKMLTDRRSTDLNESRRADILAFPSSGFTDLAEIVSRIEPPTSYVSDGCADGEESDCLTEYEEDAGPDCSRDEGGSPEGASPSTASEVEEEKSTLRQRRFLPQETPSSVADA

[4] = mice, 20 mg/kg i.p. daily for 6 days; cited from earlier work
NTE [5] = biological target: T2, NTE; experiment: NTE activity after in vivo administration to mice; details: 20 mg/kg, i.p., data not shown
[6] = tested on: serine hydrolases in the mouse brain membrane proteome; format: biochemical; details: competitive ABPP
Procedure, shortened: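 Mouse brain tissue Dounce-homogenized in PBS pH 7.5, spun at 1,400 × g for 5 min, then at 64,000 × g for 45 min; the membrane pellet was resuspended in PBS by sonication. Proteome at 1 mg/ml was preincubated with test compound at the indicated concentrations for 30 min at 37 °C. FP-rhodamine (1 μM final) was then added for 30 min at 25 °C, followed by SDS-PAGE and in-gel fluorescence scanning.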

total brain 2-AG levels = details: upon administration to mice; cited from earlier work
FAAH [7] = biological target: T1, FAAH; experiment: FAAH activity after in vivo administration to mice; details: administration to mice at doses that reduced MAGL activity; data not shown
MAGL [8] = experiment: Competitive ABPP; format: biochemical, mouse; details: brain proteome

Question: For `O=C(Oc1ccc([N+](=O)[O-])cc1)N1CCN(Cc2cccc(Oc3ccccc3)c2)CC1` [Compound 2], which “FAAH blockade in vivo” value (FAAH [1]) is on record?
Answer: completely blocked

Question: What about the “MAGL blockade in vivo” value (MAGL [2]) of the same compound?
Answer: completely blocked

Question: And the “NTE inhibition in vivo” value (NTE [3])?
Answer: no inhibition of NTE was observed

Question: And the “death or overt signs of discomfort on chronic administration” value [4]?
Answer: did not produce death or overt signs of discomfort

Question: With `O=C(Oc1ccc([N+](=O)[O-])cc1)N1CCN(Cc2ccc(-c3ccccc3)s2)CC1` [Compound 36h, 4-nitrophenyl 4-((5-phenylthiophen-2-yl)methyl)piperazine-1-carboxylate] as the compound, how does the “NTE inhibition in vivo” value (NTE [5]) read?
Answer: inhibited NTE

Question: For `CN(CCC(c1ccccc1)c1ccccc1)C(=O)Oc1ccc([N+](=O)[O-])cc1` [Compound 9a, 4-nitrophenyl 3,3-diphenylpropyl(methyl)carbamate], which “activity against FAAH, MAGL and other serine hydrolases” value (“activity against FAAH” for short) [6] is on record?
Answer: inactive

Question: For `O=C(Oc1ccc([N+](=O)[O-])cc1)N1CCC(C(O)(c2ccc3c(c2)OCO3)c2ccc3c(c2)OCO3)CC1` [Compound 1, 4-nitrophenyl 4-(dibenzo[d][1,3]dioxol-5-yl(hydroxy)methyl)piperidine-1-carboxylate], which “elevation of total brain 2-AG levels” value (total brain 2-AG levels) is on record?
Answer: > 8 fold

Question: For `COc1ccc(C(O)(c2ccc(OC)cc2)C2CCN(C(=O)Oc3ccc([N+](=O)[O-])cc3)CC2)cc1` [Compound 6], which “FAAH activity in vivo” value (FAAH [7]) is on record?
Answer: significantly blocked FAAH activity

Question: For `COc1ccc(C(O)(c2ccc(OC)cc2)C2CCN(C(=O)Oc3ccc([N+](=O)[O-])cc3)C2)cc1` (stereo not drawn) [Compound 15, 4-nitrophenyl 3-(hydroxybis(4-methoxyphenyl)methyl)pyrrolidine-1-carboxylate], which “activity against FAAH” value [6] is on record?
Answer: inactive

Question: For `COc1ccc(C(O)(c2ccc(OC)c(OC)c2)C2CCN(C(=O)Oc3ccc([N+](=O)[O-])cc3)CC2)cc1OC` [Compound 33c, 4-nitrophenyl 4-(bis(3,4-dimethoxyphenyl)(hydroxy)methyl)piperidine-1-carboxylate], which Selectivity (MAGL [8]; MAGL over FAAH (ratio of IC50s)) is on record?
Answer: >38

Question: And the “selectivity for MAGL over FAAH” value (MAGL [8])?
Answer: 40–400 fold

Question: For `CN(C(=O)Oc1ccc([N+](=O)[O-])cc1)C(c1ccccc1)c1ccccc1` [Compound 9b, 4-nitrophenyl benzhydryl(methyl)carbamate], which “activity against FAAH” value [6] is on record?
Answer: inactive

Question: Which “selectivity for MAGL over FAAH” value (MAGL [8]) does the source give for `COc1ccccc1C(O)(c1ccccc1OC)C1CCN(C(=O)Oc2ccc([N+](=O)[O-])cc2)CC1` [Compound 33b, 4-nitrophenyl 4-(hydroxybis(2-methoxyphenyl)methyl)piperidine-1-carboxylate] here?
Answer: ~ 10 fold

Question: With `O=C(Oc1ccc([N+](=O)[O-])cc1)N1CCN(Cc2cccc(Oc3cc(Cl)cc(Cl)c3)c2)CC1` [Compound 36q, 4-nitrophenyl 4-(3-(3,5-dichlorophenoxy)benzyl)piperazine-1-carboxylate] as the compound, how does the “activity against FAAH” value [6] read?
Answer: unable to inhibit any of the hydrolases

Question: With `O=C(Oc1ccc([N+](=O)[O-])cc1)N1CCN(C(c2ccc(F)cc2)c2ccc(F)cc2)CC1` [Compound 5] as the compound, how does the “FAAH activity in vivo” value (FAAH [7]) read?
Answer: significantly blocked FAAH activity
